High-throughput results from PubChem.
Hits are enriched below; roughly 3.8% of the tested compounds scored in any of these assays.
TMEM16A act: TMEM16A chloride channel activators or potentiators, primary screen, cell-based, HTS; Anoctamin-1 (Mus musculus), Q8BHY3; HEK293 TMEM16A/YFP-H148Q/I152L, iodide quench fluorescence; hits give low values; B-score at 10 µM; 340,000 compounds, 0.3% hits; AID 623877, 2012;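 active = fluorescence-ratio B-score plate-corrected deviation score at least 3 library SD below zero, with starting fluorescence score within 5 deviations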;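 also: channel opened by trigger with iodide after compound preincubation; score built on the fluorescence ratio of max minus min over baseline; more negative score means more quench and so TMEM16A activation or potentiation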
MC4R antag cAMP: MC4R antagonists of cAMP signaling, primary screen, cell-based, TR-FRET, antagonist arm of biased-ligand search; Melanocortin receptor 4 (Homo sapiens), P32245; AID 540295, 2011; MC4R-expressing cells, MTII-stimulated cAMP, LANCE TR-FRET; 360,000 compounds, 0.48% hits; inhibition, % at 6.5 µM;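 active = inhibition above its plate's cutoff, the mean of tested wells on that plate plus 3 SD, cut at about 29% in these data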;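 also: 0% = Melanotan II alone and 100% = Melanotan II plus saturating MCL0020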
Target sequence (P32245 whole entry, looked up): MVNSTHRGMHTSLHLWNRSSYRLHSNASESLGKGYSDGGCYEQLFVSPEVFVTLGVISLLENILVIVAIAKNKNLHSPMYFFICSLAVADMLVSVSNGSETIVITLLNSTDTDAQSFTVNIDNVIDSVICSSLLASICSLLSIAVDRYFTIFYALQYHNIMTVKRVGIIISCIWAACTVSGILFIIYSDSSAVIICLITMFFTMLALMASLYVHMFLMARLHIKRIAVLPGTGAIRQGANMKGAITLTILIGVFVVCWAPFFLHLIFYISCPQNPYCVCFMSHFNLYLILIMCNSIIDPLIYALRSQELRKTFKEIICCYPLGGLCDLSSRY
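Assay system: U2OS-MC4R stable cell line; Also added: Melanotan II; Technique: Eu-cAMP/anti-cAMP TR-FRET, emission 671 nm; Times: 30-min compound, 1-h challenge, 1-h detection, room temperature.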
TMEM16A inh: TMEM16A chloride channel inhibitors, primary screen, cell-based, HTS. Anoctamin-1 (Mus musculus), Q8BHY3. HEK293 TMEM16A/YFP iodide influx fluorescence, ionomycin. normalized B-score (activity score, 25-100; higher = stronger inhibition) at 10 µM. 310,000 compounds, 1.2% hits. AID 588511, 2011;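 active = ratio plate-corrected score three or more library SD toward inhibition, starting fluorescence score within five deviations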;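 also: score derived from kinetic fluorescence span divided by baseline fluorescence per well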
Beta cell apopt: inhibitors of cytokine-induced beta cell apoptosis, primary screen, luminescence. INS-1E cytokine-induced death, ATP luminescence, 48 h; percent of positive-control rescue, neutral wells zero. protection from apoptosis, % (no concentration beside the values). 300,000 compounds, 0.8% hits. AID 435005, 2010;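 active = Every replicate reaches about 75%, or at least half do and their mean reaches it too, limit read from the data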;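 also: 0% = cytokine-treated negative control wells and 100% = positive control rescue; higher means more ATP so stronger rescue from cytokine killing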
MC4R ag barr: MC4R agonists recruiting beta-arrestin, primary screen, cell-based, luminescence, agonist arm of biased-ligand search. Melanocortin receptor 4 (Homo sapiens), P32245. U2OS MC4R beta-arrestin complementation; percent of melanotan II response, DMSO zero. activation, % at 8.9 µM. 360,000 compounds, 0.98% hits. AID 540308, 2011;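 active = activation above a per-plate cutoff, the mean activation of sample wells on that plate plus 3 SD, cut at about 8% in these data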
CSC inhib: cancer stem cell viability inhibitors, primary screen, luminescence; cancer stem cell-like cells viability; inhibition, % at 7.5 µM; 300,000 compounds, 1.1% hits; in the data active = inhibition above about 75%; tested in HMLE shEcad cells
An asterisk follows results filed as active; i = inactive; x = no result shown.

SMILES | TMEM16A act | MC4R antag cAMP | TMEM16A inh | Beta cell apopt | MC4R ag barr | CSC inhib
Cc1ccc([C@H]2C(C(=O)O)=CC[C@@H](c3cccc(C)c3)N2S(=O)(=O)c2ccc(C)cc2)cc1 | x | 3.2 | x | -4.0 | 1.1 | 9.9
Cc1[nH]n(-c2ccccc2)c(=O)c1/C=N/NC(=O)c1cccc(F)c1 | i | -0.8 | i | 92.1* | 0.1 | 49.0
CN1CCN(CCCNC(=O)c2ccc(/C=C3\Sc4ccccc4N(Cc4ccccc4F)C3=O)cc2)CC1 | i | 8.9 | x | x | 8.9* | x
CNC[C@H](Cc1cccc2ccccc12)NC[C@H](CCSC)NCC1CCC(C(C)(C)C)CC1 (stereo partly specified) | x | x | x | -0.7 | x | 90.3*
COc1ccccc1NCCC(=O)OCC(=O)Nc1ccccc1Cl | i | 0.1 | x | -0.1 | -3.0 | -7.3
Nc1nc(-c2ccccn2)nc(N)c1Cc1ccccc1F | i | 0.5 | i | 20.1 | -2.8 | -12.8
O=C(c1ccc(N2CCN(C(=O)c3cccc(F)c3)CC2)cc1)c1cccc(F)c1 | i | 17.7 | i | 4.6 | -2.0 | 8.2
CC(=O)Nc1cccc(-c2csc(Nc3cc(C)ccn3)n2)c1 | i | -5.5 | 25* | 0.6 | -2.3 | 26.9
COc1cccc(CC(=O)OCC(=O)NNC(=O)c2ccc(Br)cc2)c1 | i | -2.5 | x | -2.1 | 0.6 | x
CCc1nc(N2CCN(C(C)=O)CC2)c2c3c(sc2n1)CC(C(C)(C)C)CC3 (stereo unspecified) | i | 16.5 | i | 117.7* | 2.1 | 12.1
COc1ccc(/C=N/Nc2cc(C)nc(-n3nc(C)cc3C)n2)c(OC)c1 | i | -13.4 | i | 82.4* | -3.8 | 7.0
C/C(=N\Nc1nc2ccccc2[nH]1)c1ccccn1 | i | -5.1 | i | 92.0* | -2.9 | x
Cc1csc2nc(O)c(C(=O)NCCCc3ccccc3)c(=O)n12 | i | 3.6 | i | x | 2.2 | -2.5
COc1ccc(CCC(=O)N2CCN(c3ccccc3)CC2)cc1OC | i | 24.9 | i | 0.3 | -3.4 | 5.2
CC(C)(C)OC(=O)[C@H](Cc1ccccc1)NC(=O)c1[nH]cnc1C(=O)Nc1cccc(Cl)c1 | i | -2.2 | i | 22.4 | -1.9 | 96.9*
CCc1nc(NCCCn2ccnc2)c2oc3ccccc3c2n1 | -26.1* | -0.7 | i | -3.5 | 1.5 | -2.3
CN(Cc1ccc(OC(F)F)cc1)C(=O)/C=C/c1ccc(S(=O)(=O)N2CCOCC2)cc1 | i | 19.6 | x | 7.2 | -1.6 | -16.9
COc1ccc(-n2c(-c3ccc(Br)cc3)c[n+]3c2CCCCC3)cc1 | i | 9.2 | i | 111.1* | -1.3 | 18.0
Cc1ccc(-c2csc3ncnc(Sc4nnc(CN5CCCCCC5=O)o4)c23)cc1 | i | 6.3 | i | -1.3 | -1.4 | 81.0*
CCOC(=O)c1c(-c2ccc(C)o2)csc1NC(=O)CSc1nnc(C)s1 | i | 27.6 | i | -3.0 | -1.6 | 0.2
COc1ccc(C(=O)NNC(=O)c2ccc(C(C)(C)C)cc2)cc1 | i | -2.4 | i | -15.5 | -2.9 | -2.7
Cc1c(/C=N\NC(=O)C2(C)CC2(Cl)Cl)cnn1C (stereo unspecified) | i | -2.0 | i | -17.7 | -1.5 | -3.7
COc1ccc(-c2sc3ccc(OC)cc3c2-c2ccc(OC)nc2)cc1 | i | 0.1 | x | 3.9 | 1.0 | 44.7
O=C(Nc1cccc(Cl)c1)c1cc(N=Nc2ccc([N+](=O)[O-])cc2Cl)ccc1O | -5.68* | -0.3 | 100* | 46.4 | -4.9 | 128.2*
CC(=O)Nc1ccc(C(=O)COC(=O)c2cccs2)c(F)c1 | i | 5.0 | x | -9.4 | -0.6 | x
SMILES | TMEM16A act | MC4R antag cAMP | TMEM16A inh | Beta cell apopt | MC4R ag barr | CSC inhib
COc1ccc(S(=O)(=O)N2CCN(C(=O)/C=C/c3ccco3)CC2)cc1 | i | 6.2 | x | x | -2.4 | x
COc1ccc(CN(C)C(=O)CCN(c2ccccc2)S(=O)(=O)c2ccc(C)cc2)c(OC)c1 | i | 0.1 | 25* | 1.4 | -4.5 | -0.8
N#CCCN(C(=O)COC(=O)C1CCN(S(=O)(=O)c2ccccc2C(F)(F)F)CC1)c1ccccc1 | i | 5.0 | x | x | 0.3 | x
COc1ccc(S(=O)(=O)N2CCOCC2)cc1NC(=O)CSc1nnnn1C1CC1 | i | 13.6 | x | 3.5 | -2.9 | x
N#Cc1ccccc1S(=O)(=O)N1CCNS(=O)(=O)c2ccccc21 | x | -0.5 | x | x | -2.2 | x
COc1ccc(N(CCCN2C(=O)c3cccc4cccc(c34)C2=O)C(=O)c2cccnc2)cc1 | i | -24.8 | i | x | 11.0* | -8.3
COC(=O)C(=N/Nc1ccccc1C(=O)OC)/C(C)=N/O | i | -0.8 | i | -0.7 | 8.8* | -7.6
CCCCCCSc1ccc([C@@H]2[C@@H]3C(=O)N(C)C(=O)[C@@H]3[C@]3(C(=O)OC)CCCCN23)cc1OC | i | 4.0 | i | 9.4 | -1.4 | 105.4*
C=CCn1nc(C(=O)N2CCOCC2)cc1-c1sc(NC(=O)c2ccccc2)nc1C | x | 0.8 | x | x | -0.9 | x
C=CCOc1ccc(C2NC(=O)c3ccccc3O2)cc1OC (stereo unspecified) | x | -0.8 | x | x | -1.7 | x
COc1ccc(COc2ccsc2C(=O)Nc2ccc(Cl)cc2)cc1 | i | -7.0 | i | -9.2 | 8.7* | 29.1
Cc1cc(/C=C2/SC(=S)N(c3ccc([N+](=O)[O-])cc3)C2=O)c(C)n1-c1cccnc1 | i | 6.2 | i | 105.7* | -2.6 | 27.8
CC1=NOC(=O)/C1=C\c1ccc(-c2ccc(Cl)c(C(=O)O)c2)o1 | i | -3.6 | x | x | 1.1 | x
CN(C)c1cc[n+](CC(=O)Nc2ccc(Oc3ccccc3)cc2)cc1 | i | 7.3 | i | 90.8* | -0.6 | -4.9
Cc1ccc(Cl)cc1NC(=O)CN1C(=O)NC(C)(C2CC2)C1=O (stereo unspecified) | i | 18.7 | x | -2.0 | -1.7 | -0.7
Cc1ccc(-c2csc3ncnc(NS(=O)(=O)c4ccc(Cl)cc4)c23)cc1 | i | 3.2 | i | 4.5 | 1.6 | 82.0*
O=C(C=C(C(=O)c1ccccc1)c1ccccc1)c1ccccc1 | i | 6.2 | x | x | -1.5 | x
O=c1[nH]c(CSc2nc3ccccc3[nH]2)nc2c1cnn2-c1ccccc1 | i | -26.9 | 100* | 0.0 | 0.5 | 3.9
COCCCN1C(=O)C(CC(=O)NC2CCCC2)CC(C(=O)N2CCOCC2)=C1C (stereo unspecified) | x | 5.9 | x | x | 1.8 | x
COc1ccc(Cc2nc(C(=O)Nc3ccc(Cl)cc3)cs2)cc1 | i | 4.7 | 100* | -0.7 | -1.5 | -3.6
O=C(NC(=S)NNC(=O)c1cnccn1)c1ccc(Cl)cc1 | i | 1.8 | i | 3.7 | -0.1 | 94.1*
